In ChEMBL document CHEMBL1212890, “Synthesis and biological evaluation of tetracyclic fluoroquinolones as antibacterial and anticancer agents” (Bioorg Med Chem, 2010):
≈ marks a conversion by molar mass, not a printed value. Calls of active or inactive are those of the source. The rule behind the calls is not given here.

Experiments:
[1] = tested on: Bacillus subtilis; experiment: Antimicrobial activity against Bacillus subtilis ATCC 6633 after 24 hrs by broth microdilution method; type: functional; conditions: ATCC 6633, 24 h
How it was run: (§1)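 Broth dilution method. H. influenzae grown in Haemophilus Test Medium, other bacteria in Mueller Hinton Broth. Compounds dissolved in DMSO and diluted in growth medium. Incubated 24 h at 37 °C. MIC is the lowest concentration inhibiting reproduction of the organism. Drug-free tubes served as growth controls, organism-free tubes as purity controls, and solvent-only tubes as controls.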

[2] = tested on: Acinetobacter baumannii; experiment: Antimicrobial activity against quinolone and penicillin-resistant Acinetobacter baumannii after 24 hrs by broth microdilution method; type: functional
How it was run: (§2)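 Broth dilution in Mueller Hinton Broth; compounds dissolved in DMSO and diluted in growth medium. […] Drug-free tubes served as growth controls and organism-free tubes as purity controls, with solvent-only controls included. Ciprofloxacin, levofloxacin, moxifloxacin and gemifloxacin were the reference drugs.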

[3] = Inhibition of Escherichia coli DNA gyrase-mediated supercoiling of pBR322 using bromothymol blue by electrophoresis
How it was run: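 E. coli gyrase supercoiling of relaxed pBR322 in 35 mM Tris–HCl pH 7.5, 24 mM KCl, 4 mM MgCl2, 2 mM DTT, 1.8 mM spermidine, 1 mM ATP, 6.5% glycerol, 0.1 mg/mL albumin. Incubated 30 min at 37 °C, stopped with chloroform/isoamyl alcohol, run on 1% agarose and gel-quantitated. IC50 is the concentration halving supercoiling versus drug-free control. ≥3 independent experiments.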

[4] = tested on: Staphylococcus aureus; experiment: Antimicrobial activity against quinolone and penicillin-resistant Staphylococcus aureus SAR4790 after 24 hrs by broth microdilution method; type: functional; how it was run: as §2
[5] = tested on: Staphylococcus epidermidis; experiment: Antimicrobial activity against quinolone and penicillin-resistant Staphylococcus epidermidis SER after 24 hrs by broth microdilution method; type: functional; how it was run: as §2
[6] = Inhibition of Escherichia coli DNA topoisomerase-4-mediated decatenation of kinetoplast DNA by electrophoresis
[7] = tested on: Staphylococcus aureus; experiment: Antimicrobial activity against Staphylococcus aureus ATCC 6538 after 24 hrs by broth microdilution method; type: functional; conditions: ATCC 6538, 24 h; how it was run: as §1
[8] = tested on: Staphylococcus aureus; experiment: Antimicrobial activity against quinolone and penicillin-resistant Staphylococcus aureus SAR72 after 24 hrs by broth microdilution method; type: functional; how it was run: as §2
[9] = tested on: Acinetobacter baumannii; experiment: Antimicrobial activity against Acinetobacter baumannii ATCC 19606 after 24 hrs by broth microdilution method; type: functional; conditions: ATCC 19606, 24 h; how it was run: as §1
[10] = tested on: Escherichia coli; experiment: Antimicrobial activity against Escherichia coli ATCC 8739 after 24 hrs by broth microdilution method; type: functional; conditions: ATCC 8739, 24 h; how it was run: as §1
[11] = tested on: Haemophilus influenzae; experiment: Antimicrobial activity against Haemophilus influenzae ATCC 19418 after 24 hrs by broth microdilution method; type: functional; conditions: ATCC 19418, 24 h; how it was run: as §1
[12] = tested on: Pseudomonas aeruginosa; experiment: Antimicrobial activity against Pseudomonas aeruginosa ATCC 9027 after 24 hrs by broth microdilution method; type: functional; conditions: ATCC 9027, 24 h; how it was run: as §1
[13] = tested on: Staphylococcus epidermidis; experiment: Antimicrobial activity against Staphylococcus epidermidis ATCC 12228 after 24 hrs by broth microdilution method; type: functional; conditions: ATCC 12228, 24 h; how it was run: as §1
[14] = tested on: Pseudomonas aeruginosa; experiment: Antimicrobial activity against quinolone and penicillin-resistant Pseudomonas aeruginosa after 24 hrs by broth microdilution method; type: functional; how it was run: as §2
[15] = tested on: Escherichia coli; experiment: Antimicrobial activity against quinolone and penicillin-resistant Escherichia coli after 24 hrs by broth microdilution method; type: functional; how it was run: as §2
[16] = Cytotoxicity against human HDF after 72 hrs by MTT assay; type: cell-based
How it was run: (§3)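 Cells kept in medium with 2 mM glutamine and 10% FBS at 37 °C, 5% CO2. Compounds dissolved in DMSO just before addition (final ≤0.1% v/v; same solvent in controls). After 72 h exposure, viability read by MTT. Triplicates, ≥3 independent experiments. Dose–response fitted with single or double Hill functions; IC50 extrapolated from curves.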

[17] = tested on: A549; experiment: Cytotoxicity against human A549 cells after 72 hrs by MTT assay; type: functional, cell-based; conditions: A549, 72 h; how it was run: as §3
[18] = tested on: MCF7; experiment: Cytotoxicity against human MCF7 cells after 72 hrs by MTT assay; type: functional, cell-based; conditions: MCF7, 72 h; how it was run: as §3
[19] = tested on: MCF7; experiment: Induction of apoptosis in human MCF7 cells assessed as p53 accumulation after 24 hrs by Western blotting
[20] = tested on: MCF7; experiment: Induction of apoptosis in human MCF7 cells assessed as caspase-7 activation at 5 uM after 24 hrs by Western blotting
[21] = tested on: MCF7; experiment: Induction of cell death in human MCF7 cells at 5 uM after 48 hrs using Hoechst 33342/PI staining by microscopy; type: functional, cell-based
How it was run: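 MCF-7 cells exposed to compound for 48 h, then stained with Hoechst 33342/PI. Cell death quantified by fluorescence microscopy as percent values. Means of three separate experiments.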

| SMILES | MIC [1] | MIC [2] | IC50 [3] | MIC ([4]; SAR4790, 24 h) | MIC [5] | IC50 [6] | MIC [7] | MIC ([8]; SAR72, 24 h) | MIC [9] | MIC [10] | MIC [11] | MIC [12] | MIC [13] | MIC [14] | MIC [15] | IC50 [16] | IC50 [17] | IC50 [18] | other results |
| --- | --- | --- | --- | --- | --- | --- | --- | --- | --- | --- | --- | --- | --- | --- | --- | --- | --- | --- | --- |
| COc1c(N2C[C@@H]3CCCN[C@@H]3C2)c(F)cc2c(=O)c(C(=O)O)cn(C3CC3)c12 [MOXIFLOXACIN] | 0.015 µg/mL (≈ 0.0374 µM) | 50 µg/mL (≈ 125 µM) | 0.85 µg/mL (≈ 2.12 µM) | 50 µg/mL (≈ 125 µM) | 50 µg/mL (≈ 125 µM) | 5 µg/mL (≈ 12.5 µM) | 0.03 µg/mL (≈ 0.0747 µM) | 12 µg/mL (≈ 29.9 µM) | 0.15 µg/mL (≈ 0.374 µM) | 0.03 µg/mL (≈ 0.0747 µM) | 0.03 µg/mL (≈ 0.0747 µM) | 0.7 µg/mL (≈ 1.74 µM) | 0.07 µg/mL (≈ 0.174 µM) | > 100 µg/mL |  |  |  |  |  |
| CO/N=C1\CN(c2nc3c(cc2F)c(=O)c(C(=O)O)cn3C2CC2)CC1CN (stereo not given) [GEMIFLOXACIN] | 0.007 µg/mL (≈ 0.018 µM) | 100 µg/mL (≈ 257 µM) |  | 50 µg/mL (≈ 128 µM) | 50 µg/mL (≈ 128 µM) |  | 0.015 µg/mL (≈ 0.0385 µM) | 6 µg/mL (≈ 15.4 µM) | 0.3 µg/mL (≈ 0.77 µM) | 0.015 µg/mL (≈ 0.0385 µM) | 0.015 µg/mL (≈ 0.0385 µM) | 0.07 µg/mL (≈ 0.18 µM) | 0.015 µg/mL (≈ 0.0385 µM) | > 100 µg/mL | 50 µg/mL (≈ 128 µM) |  |  |  |  |
| O=C(O)c1cn(C2CC2)c2cc(N3CCNCC3)c(F)cc2c1=O [CIPROFLOXACIN] | 0.03 µg/mL (≈ 0.0905 µM) | > 100 µg/mL | 0.34 µg/mL (≈ 1.03 µM) | > 100 µg/mL | 100 µg/mL (≈ 302 µM) | 4.6 µg/mL (≈ 13.9 µM) | 0.3 µg/mL (≈ 0.905 µM) | 100 µg/mL (≈ 302 µM) | 0.7 µg/mL (≈ 2.11 µM) |  | 0.15 µg/mL (≈ 0.453 µM) | 0.07 µg/mL (≈ 0.211 µM) | 0.07 µg/mL (≈ 0.211 µM) |  |  |  |  |  |  |
| O=C(O)c1cn(C2CC2)c2c(cc(F)c3c2[nH]c2ccsc23)c1=O | 0.003 µg/mL (≈ 0.00876 µM) | > 100 µg/mL | 1.1 µg/mL (≈ 3.21 µM) | > 100 µg/mL | 50 µg/mL (≈ 146 µM) | 100 µg/mL (≈ 292 µM) | 0.03 µg/mL (≈ 0.0876 µM) | 12 µg/mL (≈ 35.1 µM) | 3 µg/mL (≈ 8.76 µM) | 1.5 µg/mL (≈ 4.38 µM) | 0.015 µg/mL (≈ 0.0438 µM) | 50 µg/mL (≈ 146 µM) | 0.03 µg/mL (≈ 0.0876 µM) | > 100 µg/mL | > 100 µg/mL | > 10 µM | 6.4 µM | 4400 nM |  |
| COc1ccc2c(c1)[nH]c1c2c(F)cc2c(=O)c(C(=O)O)cn(C3CC3)c21 | 0.07 µg/mL (≈ 0.191 µM) | > 100 µg/mL | 4.8 µg/mL (≈ 13.1 µM) | > 100 µg/mL | > 100 µg/mL | 48 µg/mL (≈ 131 µM) | 3 µg/mL (≈ 8.19 µM) | > 100 µg/mL | 50 µg/mL (≈ 136 µM) | > 100 µg/mL | 1.5 µg/mL (≈ 4.09 µM) | > 100 µg/mL | 3 µg/mL (≈ 8.19 µM) | inactive | inactive | > 10 µM | 4.9 µM | 2400 nM |  |
| O=C(O)c1cn(C2CC2)c2c(cc(F)c3c4ccc(F)cc4[nH]c32)c1=O | 0.003 µg/mL (≈ 0.00847 µM) | > 100 µg/mL | 1.8 µg/mL (≈ 5.08 µM) | > 100 µg/mL | 3 µg/mL (≈ 8.47 µM) | 28 µg/mL (≈ 79 µM) | 0.07 µg/mL (≈ 0.198 µM) | 1.5 µg/mL (≈ 4.23 µM) | 12 µg/mL (≈ 33.9 µM) | 25 µg/mL (≈ 70.6 µM) | 0.15 µg/mL (≈ 0.423 µM) | > 100 µg/mL | 0.07 µg/mL (≈ 0.198 µM) | inactive | > 100 µg/mL | > 10 µM | 3.5 µM | 800 nM | Activity [19]: Active; Activity [20]: Active; Activity [21]: Active |
| C[C@H]1COc2c(N3CCN(C)CC3)c(F)cc3c(=O)c(C(=O)O)cn1c23.C[C@H]1COc2c(N3CCN(C)CC3)c(F)cc3c(=O)c(C(=O)O)cn1c23.O [LEVOFLOXACIN] | 0.03 µg/mL | > 100 µg/mL |  | 100 µg/mL | > 100 µg/mL |  | 0.07 µg/mL | 25 µg/mL | 0.15 µg/mL |  | 0.15 µg/mL | 0.3 µg/mL | 0.15 µg/mL | 50 µg/mL | 25 µg/mL |  |  |  |  |
| O=C(O)c1cn(C2CC2)c2c(cc(F)c3c4ccccc4[nH]c32)c1=O | 0.015 µg/mL (≈ 0.0446 µM) | > 100 µg/mL | 1.7 µg/mL (≈ 5.05 µM) | > 100 µg/mL | > 100 µg/mL | 35 µg/mL (≈ 104 µM) | 0.3 µg/mL (≈ 0.892 µM) | 12 µg/mL (≈ 35.7 µM) | 12 µg/mL (≈ 35.7 µM) | 50 µg/mL (≈ 149 µM) | 0.03 µg/mL (≈ 0.0892 µM) | > 100 µg/mL | 0.15 µg/mL (≈ 0.446 µM) | inactive | > 100 µg/mL | > 10 µM | 6.4 µM | 3600 nM |  |
| COc1c(C)cc2c([nH]c3c2c(F)cc2c(=O)c(C(=O)O)cn(C4CC4)c23)c1C | 0.07 µg/mL (≈ 0.177 µM) | inactive | > 30 µg/mL | > 100 µg/mL | > 100 µg/mL | 31 µg/mL (≈ 78.6 µM) | 6 µg/mL (≈ 15.2 µM) | > 100 µg/mL | > 100 µg/mL | > 100 µg/mL | 6 µg/mL (≈ 15.2 µM) | > 100 µg/mL | 25 µg/mL (≈ 63.4 µM) | inactive | inactive | > 10 µM | 3 µM | 1700 nM |  |
| Cc1ccc2c(c1)[nH]c1c2c(F)cc2c(=O)c(C(=O)O)cn(C3CC3)c21 | 0.07 µg/mL (≈ 0.2 µM) | inactive | 3 µg/mL (≈ 8.56 µM) |  | inactive | > 300 µg/mL | > 100 µg/mL |  | > 100 µg/mL | > 100 µg/mL | > 100 µg/mL | > 100 µg/mL | > 100 µg/mL | inactive | inactive | > 10 µM | > 10 µM | > 10000 nM | MIC [4]: inactive; MIC [8]: inactive |
| Cc1c2ccncc2c(C)c2c1[nH]c1ccccc12 [ELLIPTECINE] |  |  |  |  |  |  |  |  |  |  |  |  |  |  |  | > 10 µM | 3.4 µM | 1600 nM |  |
